Series [1] addresses T1, Glucagon-like peptide 1 receptor (Mus musculus) (UniProt O35659).
T1 sequence (whole entry): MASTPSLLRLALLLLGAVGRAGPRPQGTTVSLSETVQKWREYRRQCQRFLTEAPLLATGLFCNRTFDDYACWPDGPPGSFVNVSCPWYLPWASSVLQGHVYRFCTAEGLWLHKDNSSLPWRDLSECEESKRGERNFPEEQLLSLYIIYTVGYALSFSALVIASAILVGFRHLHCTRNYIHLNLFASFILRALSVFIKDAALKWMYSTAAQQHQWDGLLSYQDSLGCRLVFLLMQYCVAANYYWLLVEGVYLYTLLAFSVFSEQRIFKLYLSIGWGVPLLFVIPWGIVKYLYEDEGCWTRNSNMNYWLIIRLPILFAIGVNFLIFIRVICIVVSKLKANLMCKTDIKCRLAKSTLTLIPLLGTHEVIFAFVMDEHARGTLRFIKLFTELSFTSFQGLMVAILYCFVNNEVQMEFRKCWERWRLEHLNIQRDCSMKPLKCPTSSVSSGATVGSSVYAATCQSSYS
Briefly: Inhibition of 15 mM glucose-mediated increase in intracellular Ca2+ level in mouse MIN6-c4 cells at 30 uM by FLIPR assay relative to control. The series is classed as functional, cell-based.

The test system of series [2] is Mus musculus. Description: Suppression of blood glucose concentration in ob/ob C57Bl/6J mouse model of T2DM at 4.5 mg/kg, ip and treated with 60 mg/kg, po OATP/MRP2 inhibitor rifampicin 2.5 hrs prior to oral glucose-tolerance test. The format is functional, organism-based. The procedure, abridged:
(§1)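 Male ob/ob mice aged 10–11 weeks, n=7, randomised on blood glucose and fasted overnight. Rifampicin 60 mg/kg p.o. 2.5 h before the oGTT, compound 30 mg/kg p.o. 1 h before, GLP1(9-36)NH2 i.p. 15 min before, each given as indicated. Glucose 2 g/kg orally. Tail-vein glucose by glucometer at 0, 15, 30, 60 and 90 min.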

Series [3] concerns Mus musculus. Description: Suppression of blood glucose concentration in ob/ob C57Bl/6J mouse model of T2DM at 4.5 mg/kg, ip in absence of 60 mg/kg, po OATP/MRP2 inhibitor rifampicin by oral glucose-tolerance test. The series is classed as functional, organism-based. The method in brief: as §1
Series [4] can be described thus: Cmax in mouse at 10 mg/kg, po. The note with it: in vivo.
Series [5] can be described thus: Tmax in mouse at 10 mg/kg, po. The note with it: in vivo.
Series [6] deals with T1, Glucagon-like peptide 1 receptor (Mus musculus). Description: Positive allosteric modulator activity at mouse GLP-1R expressed in PSC-HEK293 cells in presence of EC20 level of GLP1(9-36)NH2 incubated for 30 mins by HTRF cAMP assay relative to control. The series is classed as functional, cell-based. (TR-FRET usually uses a lanthanide donor and a delayed reading to cut background.)

Series [7] concerns the target T2, Glucagon-like peptide 1 receptor (Mus musculus, UniProt O35659).
T2 sequence (O35659 whole entry): T1 sequence (whole entry)
Briefly: Positive allosteric modulator activity at mouse GLP-1R expressed in PSC-HEK293 cells in presence of EC20 level of GLP1(9-36)NH2 incubated for 30 mins by HTRF cAMP assay. The format is functional, cell-based.

Series [8] addresses T3, Glucagon-like peptide 1 receptor (Homo sapiens, UniProt P43220). Description: Positive allosteric modulator activity at human GLP-1R expressed in PSC-HEK293 cells in presence of EC20 level of GLP1(9-36)NH2 incubated for 30 mins by HTRF cAMP assay relative to control. The series is classed as functional, cell-based. The procedure, abridged: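 Thaw-and-use PSC-HEK293 cells stably expressing human GLP-1R, 2000 cells/well in HBSS/20 mM HEPES/0.1% BSA with 2 mM IBMX. Enhancer format: compound dose-response plus fixed EC20 GLP1(9-36)NH2. Shift format: GLP1(9-36)NH2 dose-response plus 10 or 3 μM compound. 30 min at room temperature. HTRF cAMP read after 1 h lysis (665/620 nm). EC50 from a 4-parameter logistic fit.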

The target of series [9] is T3, Glucagon-like peptide 1 receptor. Briefly: Displacement of radioactive labeled GLP-1(7-36)NH2 from human GLP-1R by radioactive ligand binding assay.
For series [10] the target is unchanged. Description: Positive allosteric modulator activity at GLP-1R in human 1.1B4 cells in presence of EC20 level of GLP1(9-36)NH2 incubated for 30 mins by HTRF cAMP assay relative to control. The series is classed as functional, cell-based. The method in brief: (§2)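 Human pancreatic β-cell line 1.1B4, 20,000 cells/well cultured overnight, washed twice; compound concentration-response with fixed 10 nM GLP1(9-36)NH2, 30 min. cAMP by HTRF 665/620 ratio, normalised to buffer (1x HBSS, 0.1% BSA, 1 mM IBMX; 0%) and GLP-1(7-36)NH2 (100%); 4-parameter logistic fit.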

A short description of series [11]: Agonist activity at KATP channel (unknown origin). Further details: species or system Homo sapiens.
Series [12] deals with Sodium channel protein type 5 subunit alpha (Homo sapiens, UniProt Q14524). Briefly: Effect on Nav1.5 (unknown origin).
Chain of Sodium channel protein type 5 subunit alpha (Q14524 whole entry): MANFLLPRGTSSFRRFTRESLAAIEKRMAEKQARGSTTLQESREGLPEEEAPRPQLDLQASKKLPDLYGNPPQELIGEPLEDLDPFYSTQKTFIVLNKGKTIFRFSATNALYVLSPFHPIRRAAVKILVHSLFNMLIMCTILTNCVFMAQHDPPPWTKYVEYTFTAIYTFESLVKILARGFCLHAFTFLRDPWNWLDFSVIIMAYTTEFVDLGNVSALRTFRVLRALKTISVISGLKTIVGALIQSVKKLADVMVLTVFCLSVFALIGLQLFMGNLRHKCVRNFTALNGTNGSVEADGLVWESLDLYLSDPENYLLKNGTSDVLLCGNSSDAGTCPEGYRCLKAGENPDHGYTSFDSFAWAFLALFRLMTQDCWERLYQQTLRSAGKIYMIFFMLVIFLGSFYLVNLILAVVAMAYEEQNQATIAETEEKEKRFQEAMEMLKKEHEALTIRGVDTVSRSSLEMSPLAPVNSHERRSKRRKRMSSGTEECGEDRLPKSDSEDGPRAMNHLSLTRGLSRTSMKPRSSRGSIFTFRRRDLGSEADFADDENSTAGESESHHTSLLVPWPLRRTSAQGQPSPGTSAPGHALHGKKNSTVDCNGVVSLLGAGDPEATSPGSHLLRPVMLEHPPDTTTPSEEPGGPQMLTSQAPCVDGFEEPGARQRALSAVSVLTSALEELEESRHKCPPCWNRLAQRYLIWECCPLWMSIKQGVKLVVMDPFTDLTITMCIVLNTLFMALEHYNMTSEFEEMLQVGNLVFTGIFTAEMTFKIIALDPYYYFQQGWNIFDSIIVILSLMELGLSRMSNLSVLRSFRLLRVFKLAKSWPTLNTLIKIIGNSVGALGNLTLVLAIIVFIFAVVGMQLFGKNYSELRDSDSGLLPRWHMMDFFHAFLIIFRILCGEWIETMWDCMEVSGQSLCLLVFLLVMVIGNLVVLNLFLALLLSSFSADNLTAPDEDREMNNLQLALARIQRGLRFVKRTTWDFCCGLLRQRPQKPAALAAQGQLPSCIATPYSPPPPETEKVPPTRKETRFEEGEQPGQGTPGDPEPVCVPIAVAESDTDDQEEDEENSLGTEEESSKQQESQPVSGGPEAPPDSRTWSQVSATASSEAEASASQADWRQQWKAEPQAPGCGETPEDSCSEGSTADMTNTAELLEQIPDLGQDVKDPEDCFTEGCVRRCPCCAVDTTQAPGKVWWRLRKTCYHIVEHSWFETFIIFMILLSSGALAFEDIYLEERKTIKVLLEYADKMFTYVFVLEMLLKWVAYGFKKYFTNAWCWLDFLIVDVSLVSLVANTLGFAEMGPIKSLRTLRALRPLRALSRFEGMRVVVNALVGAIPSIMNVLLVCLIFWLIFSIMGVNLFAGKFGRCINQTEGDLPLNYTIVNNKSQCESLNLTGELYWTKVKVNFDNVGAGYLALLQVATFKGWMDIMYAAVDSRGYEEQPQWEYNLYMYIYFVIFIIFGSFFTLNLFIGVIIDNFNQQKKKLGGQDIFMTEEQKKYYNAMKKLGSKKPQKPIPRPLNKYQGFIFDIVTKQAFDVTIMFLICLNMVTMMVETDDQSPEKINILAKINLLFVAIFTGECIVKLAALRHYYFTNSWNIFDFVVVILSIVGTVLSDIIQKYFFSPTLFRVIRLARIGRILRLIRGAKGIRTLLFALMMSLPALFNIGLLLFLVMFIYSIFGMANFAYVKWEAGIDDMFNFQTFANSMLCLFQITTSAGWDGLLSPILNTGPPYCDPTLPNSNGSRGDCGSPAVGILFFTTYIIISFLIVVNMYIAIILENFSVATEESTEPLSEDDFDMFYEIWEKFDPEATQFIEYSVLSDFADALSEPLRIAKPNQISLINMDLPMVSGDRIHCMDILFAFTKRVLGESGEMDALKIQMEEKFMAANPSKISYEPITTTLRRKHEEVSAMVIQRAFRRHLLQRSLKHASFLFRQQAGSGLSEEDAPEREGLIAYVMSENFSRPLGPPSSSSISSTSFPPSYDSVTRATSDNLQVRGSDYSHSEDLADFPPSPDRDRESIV
Series [13] can be described thus: Stability in GSH assay. The format is physicochemical.
The target in series [14] is T3, Glucagon-like peptide 1 receptor. Description: Positive allosteric modulator activity at GLP-1R in human 1.1B4 cells in presence of EC20 level of GLP1(9-36)NH2 incubated for 30 mins by HTRF cAMP assay. The format is functional, cell-based. The procedure, abridged:
as §2

For series [15] the target is unchanged. Briefly: Positive allosteric modulator activity at human GLP-1R expressed in PSC-HEK293 cells in presence of EC20 level of GLP1(9-36)NH2 incubated for 30 mins by HTRF cAMP assay. The series is classed as functional, cell-based. The procedure, abridged: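 Thaw-and-use PSC-HEK293 cells stably expressing human GLP-1R, 2000 cells/well in HBSS/20 mM HEPES/0.1% BSA with 2 mM IBMX. Enhancer format: compound dose-response plus fixed EC20 GLP1(9-36)NH2. Shift format: GLP1(9-36)NH2 dose-response plus 10 or 3 μM compound. 30 min at room temperature. EC50 from a 4-parameter logistic fit.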

Series [16] addresses T1, Glucagon-like peptide 1 receptor (Mus musculus). Briefly: Positive allosteric modulator activity at GLP-1R in mouse MIN6-c4 cells assessed as effect on glucose-mediated increase in intracellular Ca2+ level by FLIPR assay relative to control. The format is functional, cell-based.
In series [17] the target is Sodium channel protein type 2 subunit alpha (Homo sapiens) (UniProt Q99250). Description: Effect on Nav1.2 (unknown origin).
Chain of Sodium channel protein type 2 subunit alpha (Homo sapiens) (Q99250 whole entry, looked up): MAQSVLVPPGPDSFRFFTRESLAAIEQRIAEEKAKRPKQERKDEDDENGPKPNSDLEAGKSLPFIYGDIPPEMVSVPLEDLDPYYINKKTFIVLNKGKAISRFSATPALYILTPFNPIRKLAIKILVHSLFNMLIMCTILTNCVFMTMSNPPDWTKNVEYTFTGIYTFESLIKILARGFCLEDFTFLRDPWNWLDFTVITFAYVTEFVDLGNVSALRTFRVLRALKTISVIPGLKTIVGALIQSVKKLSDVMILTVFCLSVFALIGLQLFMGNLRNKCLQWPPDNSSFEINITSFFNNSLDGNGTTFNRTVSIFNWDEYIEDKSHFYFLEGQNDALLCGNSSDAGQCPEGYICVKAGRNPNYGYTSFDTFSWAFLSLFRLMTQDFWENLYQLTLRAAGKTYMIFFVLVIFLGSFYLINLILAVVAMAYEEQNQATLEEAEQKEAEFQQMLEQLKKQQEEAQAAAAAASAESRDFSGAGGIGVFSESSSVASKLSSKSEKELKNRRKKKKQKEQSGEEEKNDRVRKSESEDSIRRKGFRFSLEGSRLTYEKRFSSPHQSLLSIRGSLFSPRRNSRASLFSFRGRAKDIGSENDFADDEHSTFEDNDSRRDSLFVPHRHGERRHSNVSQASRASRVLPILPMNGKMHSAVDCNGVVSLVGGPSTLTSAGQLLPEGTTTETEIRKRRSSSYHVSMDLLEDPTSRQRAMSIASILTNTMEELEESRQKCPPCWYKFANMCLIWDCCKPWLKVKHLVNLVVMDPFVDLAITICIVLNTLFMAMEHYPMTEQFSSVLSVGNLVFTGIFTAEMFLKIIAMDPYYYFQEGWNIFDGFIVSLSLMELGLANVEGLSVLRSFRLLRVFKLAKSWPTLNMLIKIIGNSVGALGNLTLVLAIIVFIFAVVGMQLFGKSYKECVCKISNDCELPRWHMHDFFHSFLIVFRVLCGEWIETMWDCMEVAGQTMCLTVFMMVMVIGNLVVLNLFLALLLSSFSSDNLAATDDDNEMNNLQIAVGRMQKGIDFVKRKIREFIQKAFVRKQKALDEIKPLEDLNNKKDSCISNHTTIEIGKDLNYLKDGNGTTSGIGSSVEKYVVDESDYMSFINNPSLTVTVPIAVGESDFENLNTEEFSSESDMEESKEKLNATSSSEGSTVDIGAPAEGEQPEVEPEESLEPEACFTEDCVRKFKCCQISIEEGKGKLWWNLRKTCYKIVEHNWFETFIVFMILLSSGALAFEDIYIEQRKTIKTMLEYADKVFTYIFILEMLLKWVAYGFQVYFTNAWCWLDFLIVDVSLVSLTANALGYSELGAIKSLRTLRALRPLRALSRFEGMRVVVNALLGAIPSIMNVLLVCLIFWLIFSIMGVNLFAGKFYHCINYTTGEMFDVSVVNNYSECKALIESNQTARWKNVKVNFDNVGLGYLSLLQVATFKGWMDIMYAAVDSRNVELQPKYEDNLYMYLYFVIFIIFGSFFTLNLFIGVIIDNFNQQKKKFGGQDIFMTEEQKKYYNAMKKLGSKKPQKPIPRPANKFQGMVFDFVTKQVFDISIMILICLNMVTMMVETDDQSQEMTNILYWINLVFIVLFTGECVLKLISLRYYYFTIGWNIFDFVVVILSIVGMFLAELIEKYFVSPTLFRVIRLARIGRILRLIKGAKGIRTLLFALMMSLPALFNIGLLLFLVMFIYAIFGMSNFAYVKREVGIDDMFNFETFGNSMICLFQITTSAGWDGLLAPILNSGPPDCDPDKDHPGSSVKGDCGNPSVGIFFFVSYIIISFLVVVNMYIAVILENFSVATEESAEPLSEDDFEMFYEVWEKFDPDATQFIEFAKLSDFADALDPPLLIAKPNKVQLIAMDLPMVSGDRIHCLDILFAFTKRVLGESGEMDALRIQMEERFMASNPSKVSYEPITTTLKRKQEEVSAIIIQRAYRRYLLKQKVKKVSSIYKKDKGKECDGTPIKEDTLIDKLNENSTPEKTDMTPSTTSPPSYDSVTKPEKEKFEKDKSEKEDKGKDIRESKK
In series [18] the target is T3, Glucagon-like peptide 1 receptor. Description: Positive allosteric modulator activity at human GLP-1R expressed in PSC-HEK293 cells assessed as potentiation of GLP1(9-36)NH2-induced cAMP accumulation by measuring shift in EC50 of endogenous GLP1(9-36)NH2 at 10 uM incubated for 30 mins by HTRF cAMP assay relative to control. The format is functional, cell-based. The method in brief: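 Thawed frozen PSC-HEK293 cells stably expressing human GLP-1R, 2000 cells/well in HBSS/20 mM HEPES/0.1% BSA with 2 mM IBMX. Shift format: GLP1(9-36)NH2 dose-response with compound fixed at 10 or 3 µM; 30 min room temperature; cAMP by HTRF (665/620 nm ratio) after 1 h with lysis reagents; 4-parameter logistic fit; EC50 shift factor derived.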
For orientation: Changes in cAMP serve as a functional read-out for many G protein-coupled receptors.

The term Cmax denotes the maximum level reached in the sampled fluid or tissue. For orientation: Tmax means the time from dosing to the highest level. In general, Emax refers to the maximal effect, on the per cent scale that the assay sets. For orientation: EC50 means the concentration at which the effect is half-maximal.

Structures are written as SMILES. Calls of active or inactive are those of the source. No cut-off for these calls is given here.

T3 sequence (P43220 whole entry): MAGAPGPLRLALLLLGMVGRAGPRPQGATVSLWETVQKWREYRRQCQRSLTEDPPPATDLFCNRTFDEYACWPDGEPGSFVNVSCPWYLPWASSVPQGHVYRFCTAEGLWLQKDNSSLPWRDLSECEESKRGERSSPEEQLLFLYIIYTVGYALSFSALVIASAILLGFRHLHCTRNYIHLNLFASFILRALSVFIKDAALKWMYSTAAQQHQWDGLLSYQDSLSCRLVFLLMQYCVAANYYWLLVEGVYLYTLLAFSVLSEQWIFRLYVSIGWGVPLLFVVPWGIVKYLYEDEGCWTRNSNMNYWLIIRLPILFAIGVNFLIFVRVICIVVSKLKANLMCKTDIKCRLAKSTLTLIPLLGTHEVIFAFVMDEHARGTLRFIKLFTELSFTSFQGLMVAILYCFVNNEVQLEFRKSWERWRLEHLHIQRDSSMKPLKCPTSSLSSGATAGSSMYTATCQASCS

Turning to `CC1=Nc2ccc(Cl)cc2S(=O)(=O)N1`, the inhibition entry in series [1] is “Active”.
Take `CC[C@H](C)[C@H](NC(=O)[C@H](Cc1ccccc1)NC(=O)[C@H](CCC(=O)O)NC(=O)[C@H](CCCCN)NC(=O)[C@H](C)NC(=O)[C@H](C)NC(=O)[C@H](CCC(N)=O)NC(=O)CNC(=O)[C@H](CCC(=O)O)NC(=O)[C@H](CC(C)C)NC(=O)[C@H](Cc1ccc(O)cc1)NC(=O)[C@H](CO)NC(=O)[C@H](CO)NC(=O)[C@@H](NC(=O)[C@H](CC(=O)O)NC(=O)[C@H](CO)NC(=O)[C@@H](NC(=O)[C@H](Cc1ccccc1)NC(=O)[C@@H](NC(=O)CNC(=O)[C@@H](N)CCC(=O)O)[C@@H](C)O)[C@@H](C)O)C(C)C)C(=O)N[C@@H](C)C(=O)N[C@@H](Cc1c[nH]c2ccccc12)C(=O)N[C@@H](CC(C)C)C(=O)N[C@H](C(=O)N[C@@H](CCCCN)C(=O)NCC(=O)N[C@@H](CCCNC(=N)N)C(N)=O)C(C)C`: the outcome in the series with Mus musculus [2] and with Mus musculus [3] was inactive.
Compound `CO[C@H]1/C=C/O[C@@]2(C)Oc3c(C)c(O)c4c(O)c(c(/C=N/N5CCN(C)CC5)c(O)c4c3C2=O)NC(=O)/C(C)=C\C=C\[C@H](C)[C@H](O)[C@@H](C)[C@@H](O)[C@@H](C)[C@H](OC(C)=O)[C@@H]1C` [RIFAMPIN] registered a Cmax in series [4] of 13 µM. In addition, the Tmax in [5] came to 1.5 h.
On to `Cc1cc(-n2nc3c(c2-n2ccn(-c4ccc5c(cnn5C)c4F)c2=O)[C@H](C)N(C(=O)c2cc4cc([C@H]5CCOC(C)(C)C5)ccc4n2[C@@]2(c4noc(=O)[nH]4)C[C@@H]2C)CC3)cc(C)c1F` [ORFORGLIPRON], for which the figures for the Emax in series [6] and in series [8] were 100% and 91%, respectively. Further, the EC50 in series [7] was 300 nM.
On to `CC(C)(C)OC(=O)n1c2c(c3ccccc31)C[C@H]1C(=O)NC[C@@H]2N1C(=O)CC1CCC(F)(F)CC1`, for which, in series [9], the inhibition entry was “inactive”. Further, the Emax entry in series [10] is “inactive”. Further, the EC50 in series [11] is 2670 nM; in series [14], “Not Active”; in series [15], 5 nM. The outcome in series [12] was Active. In addition, the Stability entry in series [13] is “Stable”. In [16], the “fold change (FC)” value was “inactive”. Besides, the outcome in series [17] was Active. Moreover, in [8], the Emax stood at 99%. The Ratio EC50 in series [18] is 3800.

The record behind these values is ChEMBL document CHEMBL4354813, “Design, Synthesis, and Pharmacological Evaluation of Potent Positive Allosteric Modulators of the Glucagon-like Peptide-1 Receptor (GLP-1R)” (J Med Chem, 2020).
